Test results published in ChEMBL document CHEMBL4130477, “Metabolites from the Plant Endophytic Fungus Aspergillus sp. CPCC 400735 and Their Anti-HIV Activities” (J Nat Prod, 2017).
Active and inactive are the calls of the source. No cut-off for these calls is given here.

Key:
[1] = system: Human immunodeficiency virus 1; experiment: Antiviral activity against VSV-G pseudotyped HIV1 infected in human SupT1 cells at 100 uM after 48 hrs by luciferase reporter gene assay relative to control; assay type: functional; details: for inhibition at 100 µM: Human immunodeficiency virus 1, SUP-T1, 48 h
In short: (§1)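 VSV-G pseudotyped HIV-1 (pNL-Luc-E plus pHIT/G) was made by […] (2 × 105), harvested at 48 h through a 0.45 μm filter, and quantified by p24 ELISA. […] Compounds were screened at 100 μM; IC50 was determined for those above 60% inhibition.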

[2] = system: Human immunodeficiency virus 1; experiment: Antiviral activity against VSV-G pseudotyped HIV1 infected in human SupT1 cells after 48 hrs by luciferase reporter gene assay; assay type: functional, organism-based; details: Human immunodeficiency virus 1, SUP-T1, 48 h; in short: as §1
[3] = Cytotoxicity against human SupT1 cells assessed as decrease in cell viability after 48 hrs by CCK-8 assay; assay type: cell-based, SUP-T1

Structure (SMILES)	inhibition at 100 µM [1] [%]	IC50 [2] [µM]	CC50 at 48 h [3] [µM]	inhibition [1]
COc1cc(/C=C2\OC(=O)C(c3ccc(O)cc3)=C2O)cc(OC)c1O	52.3	43.7	> 100	
COC(=O)[C@]1(Cc2ccc(O)cc2)OC(=O)C(OC)=C1c1ccc(O)cc1	68.7	74.8	> 100	
CC1=C(C)[C@H]2[C@H](Cc3ccccc3)NC(=O)[C@]23OC(=O)/C=C/[C@@](C)(O)C[C@@H](C)C/C=C/[C@H]3[C@@H]1O [CYTOCHALASIN Z9]	98.7	14.4	> 100	
Cc1c(O)c(O)c(O)c(C=O)c1-c1cc2c(C=O)c(C)c(O)c(O)c2o1	94.7	20.2	> 100	
O=C1O/C(=C\c2ccc(O)c(O)c2)C(O)=C1c1ccc(O)cc1	72.3	40	> 100	
COC(=O)[C@@]1(Cc2ccc(O)c(C[C@H](O)C(C)(C)O)c2)OC(=O)C(OC)=C1c1ccc(O)cc1	73.4	67.2	> 100	
COc1cc(/C=C2\OC(=O)C(c3ccc(O)cc3)=C2O)ccc1O				inactive
COC(=O)c1cc(O)cc(OC)c1Oc1cc(C)cc(O)c1C(=O)O [ASTERRIC ACID]	8.53			
C/C1=C\CC(=O)O[C@@]23C(=O)N[C@@H](Cc4ccccc4)[C@@H]2[C@H](C)[C@@]2(C)O[C@H]2[C@@H]3/C=C/C[C@H](C)C1=O	81.5	41.6	98.6	
COC(OC)C1CCC(C(C)(C)O)OC1CC/C(C)=C/CC/C(C)=C/C[C@]1(O)C(=O)c2c(O)cc(C)c3c(O)c(C)c(O)c(c23)C1=O (stereo partly drawn)	99.8	2.4	> 100	
C/C(=C\CC/C(C)=C/C[C@]1(O)C(=O)c2c(O)cc(C)c3c(O)c(C)c(O)c(c23)C1=O)CC/C=C(\CO)CC[C@@H](O)C(C)(C)O	98.6	22.1	> 100	
O=C1O/C(=C\c2ccc(O)cc2)C(O)=C1c1ccc(O)c(O)c1	74.8	72.4	> 100	
COC(=O)c1cc(O)cc(OC)c1Oc1c(Cl)c(C)c(Cl)c(O)c1C(=O)O				inactive
CC1=C(C)[C@H]2[C@H](Cc3ccccc3)NC(=O)[C@@]2(O)[C@@H](/C=C/C[C@H](C)C(=O)[C@H](C)O)[C@@H]1O [CYTOCHALASIN Z13]	44.9			
CC1=C(C)[C@H]2[C@H](Cc3ccccc3)NC(=O)[C@]23OC(=O)C/C=C(/C)C(=O)[C@@H](C)C/C=C/[C@H]3[C@@H]1O	79.5	28.9	70.8	
C=C1[C@@H](C)[C@H]2[C@H](Cc3ccccc3)NC(=O)[C@]23OC(=O)/C=C/[C@H](C)[C@H](O)[C@@H](C)C/C=C/[C@H]3[C@@H]1O	100	25.8	95.1	
Cc1c(O)c(O)c2c(c1C=O)[C@@H]1O[C@H](O2)c2c(C)c(O)c(O)c(O)c2C1=O	99.9	6.6	> 100	
COC(=O)[C@]1(Cc2ccc(O)cc2)OC(=O)C(O)=C1c1ccc(O)cc1	60.8	84.5	> 100	

Structure (SMILES)	inhibition at 100 µM [1] [%]	IC50 [2] [µM]	CC50 at 48 h [3] [µM]	inhibition [1]
COC(=O)[C@@]1(Cc2ccc3c(c2)C[C@H](O)C(C)(C)O3)OC(=O)C(OC)=C1c1ccc(O)cc1	84.8	48	93	
COC(=O)c1cc(O)cc(OC)c1C(=O)c1c(O)cc(C)cc1O [SULOCHRIN]	53.8			
COC1=C(c2ccc(O)cc2)[C@@H](Cc2ccc(O)cc2)OC1=O	72.8	68.7	96.5	
COC(=O)[C@@]1(Cc2ccc(O)c(C[C@@H](O)C(C)(C)O)c2)OC(=O)C(OC)=C1c1ccc(O)cc1	64.3	82.3	94.3	
C/C(=C\CC/C(C)=C/C[C@]1(O)C(=O)c2c(O)cc(C)c3c(O)c(C)c(O)c(c23)C1=O)CC/C=C(\CC[C@@H](O)C(C)(C)O)C(=O)O	96.8	32.6	78.6	
O=C1Nc2ccc(Cl)cc2[C@@](C#CC2CC2)(C(F)(F)F)O1 [EFAVIRENZ]		0.0004		
C/C(=C\CC/C(C)=C/C[C@]1(O)C(=O)c2c(O)cc(C)c3c(O)c(C)c(O)c(c23)C1=O)CC/C=C(/CC[C@@H](O)C(C)(C)O)C(=O)O	48.1			
COc1cc(O)cc(C(=O)O)c1Oc1cc(C)cc(O)c1C(=O)O	25.5			
COC(=O)c1cc(O)cc(OC)c1C(=O)c1c(O)c(Cl)c(C)c(Cl)c1O [DIHYDROGEODIN]	91.1	56.3	> 100	
C[C@H]1/C=C/OC(=O)O[C@@]23C(=O)N[C@@H](Cc4ccccc4)[C@@H]2[C@H](C)[C@@]2(C)OC2[C@@H]3/C=C/C[C@H](C)C1=O (stereo partly drawn)	54.3			
O=C1O[C@H](Cc2ccc(O)cc2)C(c2ccc(O)cc2)=C1O	62.2	54.2	> 100	
Nc1ccn([C@@H]2CS[C@H](CO)O2)c(=O)n1 [LAMIVUDINE]		0.1		
COc1cc(/C=C2\OC(=O)C(c3ccc(O)cc3)=C2O)cc(O)c1O	69.8	78.3	> 100	
Cc1c(O)c(O)c(O)c2c1COC2	90.8	49.3	91.4	
O=C1O/C(=C\c2ccc(O)cc2)C(O)=C1c1ccc(O)cc1				inactive
CC(C)=CCC/C(=C/CC/C(C)=C/CC/C(C)=C/C[C@]1(O)C(=O)c2c(O)cc(C)c3c(O)c(C)c(O)c(c23)C1=O)CO	100	4.5	> 100	
CC1=C(C)[C@H]2[C@H](Cc3ccccc3)NC(=O)[C@]23OC(=O)/C=C/[C@H](C)[C@H](O)[C@@H](C)C/C=C/[C@H]3[C@@H]1O	100	9.2	> 100	
